Compound activity: PubChem, The Scripps Research Institute Molecular Screening Center
ARFGAP1 inhibitor: inhibitors of rat ARFGAP1 GAP activity, primary screen, biochemical, fluorescence polarization, GDP tracer | ADP-ribosylation factor GTPase-activating protein 1 (Rattus norvegicus), Q62848 | Arfgap1-stimulated ARF1 GTP hydrolysis, GDP FP detection | inhibition, % at 16.5 µM | 360,000 compounds, 0.26% hits | AID 651572, 2012;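 active = inhibition above a per-plate limit, mean inhibition of low control wells plus 3 SD, cut at about 25% in these data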;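 also: 0% = DMSO wells with enzyme and 100% = wells lacking Arfgap1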
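Material: truncated rat Arfgap1 GAP domain; Incubation: compound-enzyme preincubation 20 min, reaction 120 min, detection 60 min, 25 °C; Read-out: percent inhibition of Arfgap1-stimulated GTP hydrolysis; Technique: FP, GDP Alexa 633 tracer displaced from anti-GDP antibody, 620/688 nm; Controls: No-Arfgap1 wells (100%) versus DMSO full-reaction wells (0%); Replication: single well per compound.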
sPLA2-III inh: human group III sPLA2 inhibitors, primary screen, biochemical, QFRET, BODIPY PC-A2 liposome substrate | Group 3 secretory phospholipase A2 (Homo sapiens), Q9NZ20 | QFRET BODIPY PC-A2 liposome hydrolysis, fluorescence | inhibition, % at 12.2 µM | 370,000 compounds, 0.56% hits | AID 743126, 2013;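 active = inhibition above mean plus 3 SD of compounds lying within the high and low control bounds, cut at about 19% in these data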;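 also: 0% = median of test compound wells and 100% = no enzyme DMSO wells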
PLC-gamma1 inh: PLC-gamma1 enzyme inhibitors, primary screen, biochemical, fluorescence, purified enzyme | 1-phosphatidylinositol 4,5-bisphosphate phosphodiesterase gamma-1 (Homo sapiens), P19174 | AID 720700, 2013 | fluorogenic substrate | inhibition, % at 12.2 µM | 370,000 compounds, 0.84% hits; in the data active = inhibition above about 9.5%
ASAP1 GAP inh: inhibitors of human ASAP1 ArfGAP activity, primary screen, biochemical, fluorescence polarization. Arf-GAP with SH3 domain, ANK repeat and PH domain-containing protein 1 (Homo sapiens), …. ASAP1-stimulated ARF1 GTP hydrolysis, GDP FP detection. inhibition, % at 16.5 µM. 360,000 compounds, 0.19% hits; in the data active = inhibition above about 25%;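 also: 0% = vehicle with enzyme and substrate and 100% = no enzyme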
PLCb3 inh: human PLC-beta3 inhibitors, primary screen, biochemical, fluorescence | Purified PLC-beta3, fluorogenic substrate | 370,000 compounds, 0.18% hits | AID 720704, 2013 | inhibition, % at 12.2 µM;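 also: 0% = median of compound wells on plate and 100% = full blocker control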
PLCgamma1 ctr: PLC-gamma1 enzyme inhibitors, counter-screen for PLC-beta3 inhibitor project, biochemical, fluorescence. shares compounds with PLC-gamma1 inh. purified PLC-gamma1, fluorogenic substrate. inhibition, % at 12.3 µM. 3,300 compounds, 3.1% hits. AID 743258, 2014; in the data active = inhibition above about 9.5%
PLCb3 confirm: PLC-beta3 inhibitor confirmation, biochemical, fluorescence, purified enzyme. fluorogenic substrate fluorescence. inhibition, % at 12.3 µM. 3,300 compounds, 1% hits. shares compounds with PLC-gamma1 inh
An asterisk follows results filed as active. An excerpt weighted towards active compounds, which were near 1.9% of everything screened. Rule as the data show it, unless noted: active = inhibition above about 11%; inactive = the rest.

What do the screens show for `COc1ccc2nc(NC(=O)C3CCN(S(=O)(=O)c4cnc[nH]4)CC3)sc2c1`?
ARFGAP1 inhibitor: -1; sPLA2-III inh: -29; PLC-gamma1 inh: -1; ASAP1 GAP inh: 9; PLCb3 inh: -3

What do the screens show for `Cc1ccccc1CN1CCCCC(NC(=O)Nc2ccccc2)C1=O` (stereo not given)?
sPLA2-III inh: 2; PLC-gamma1 inh: 4; PLCb3 inh: 3

How did CC(=O)Oc1cccc(C(=O)Nc2c[nH]c(=O)[nH]c2=O)c1 do in these assays?
ARFGAP1 inhibitor: -12; sPLA2-III inh: -3; PLC-gamma1 inh: 3; ASAP1 GAP inh: -14; PLCb3 inh: 5

What do the screens show for `O=C(NCc1ccccc1)c1cc(C2CCCCN2C(=O)c2ccc3c(c2)CCO3)on1` (stereo not given)?
ARFGAP1 inhibitor: 6; sPLA2-III inh: 6; PLC-gamma1 inh: 12*; ASAP1 GAP inh: -15; PLCb3 inh: -2; PLCgamma1 ctr: -3; PLCb3 confirm: -144

What do the screens show for `C[C@H]1[C@@H](NC(=O)Cc2ccsc2)CC[C@@]23CCCN2C(=O)CCC[C@@H]13`?
sPLA2-III inh: 1; PLC-gamma1 inh: 1; PLCb3 inh: 0

What do the screens show for `COc1cccc(-c2ccc(CN3C(C(C)C)C(=O)N(Cc4cn(CCC5OCCO5)nn4)CCS3(=O)=O)cc2)c1OC` (stereo not given)?
ARFGAP1 inhibitor: 1; sPLA2-III inh: -26; PLC-gamma1 inh: 12*; ASAP1 GAP inh: -9; PLCb3 inh: 9; PLCgamma1 ctr: -3; PLCb3 confirm: 2

Results for O=C(NCCN1CCC(Cc2ccccc2)CC1)C1CCCN(S(=O)(=O)c2ccc([N+](=O)[O-])cc2)C1 (stereo not given) ?
sPLA2-III inh: 2; PLC-gamma1 inh: 4; PLCb3 inh: 2

How did Cn1c(=O)cc(SCC(=O)NCc2ccc(F)cc2)c2ccccc21 do in these assays?
ARFGAP1 inhibitor: 5; sPLA2-III inh: 0; PLC-gamma1 inh: 3; ASAP1 GAP inh: -4; PLCb3 inh: 2

How did O=C(Nc1ccc(F)cc1Cl)C1CCCN1S(=O)(=O)c1cccc2cccnc12 (stereo not given) do in these assays?
sPLA2-III inh: 4; PLC-gamma1 inh: -2; PLCb3 inh: 0

What do the screens show for `Cc1cc(N)n(-c2ccc([N+](=O)[O-])cc2)n1`?
ARFGAP1 inhibitor: 2; sPLA2-III inh: 3; PLC-gamma1 inh: 12*; ASAP1 GAP inh: 14; PLCb3 inh: 1; PLCgamma1 ctr: 8; PLCb3 confirm: 5

Results for NS(=O)(=O)c1ccccc1 ?
ARFGAP1 inhibitor: 3; sPLA2-III inh: 12; PLC-gamma1 inh: 15*; ASAP1 GAP inh: 15; PLCb3 inh: 11*; PLCgamma1 ctr: 0; PLCb3 confirm: -6

How did Nn1cnnc1N/N=C/c1ccc(F)cc1 do in these assays?
ARFGAP1 inhibitor: -6; sPLA2-III inh: 0; PLC-gamma1 inh: 16*; ASAP1 GAP inh: -14; PLCb3 inh: 4; PLCgamma1 ctr: -8; PLCb3 confirm: -3

How did CC(N)(C(=O)O)c1cccc(OCc2cccc(Cl)c2)c1 (stereo not given) do in these assays?
ARFGAP1 inhibitor: -6; sPLA2-III inh: 2; PLC-gamma1 inh: 11*; ASAP1 GAP inh: -13; PLCb3 inh: 4; PLCgamma1 ctr: -3; PLCb3 confirm: -5
